Measurements from different studies.
Cell line: MCF7
Effect on: cell growth or viability

With `COC(C(=O)N1C(=O)SCC1C1(OC)CC2CC(CCC(C)C=CC=CCCC(C)=CC(=O)O2)O1)c1ccccc1` (centres unmarked) the IC50 was 15.4 µM (MTT; 72 h).
`N.N.[Cl][Pt][Cl]` gave an IC50 of 15.6 µM (MTT; 48 h).
The IC50 of `COc1c2c(cc3c1OCO3)[C@]13C=C[C@H](OC)C[C@@H]1[N@](C2)C[C@H]3OC(=O)c1ccco1` is reported as greater than 10 µM (WST-1).
With `C/C1=C/C(=O)O[C@@H]2C[C@@H](CC[C@H](C)/C=C\C=C\CC1)O[C@@](O)([C@@H]1CSC(=O)N1Cc1ccccc1)C2` the IC50 was 0.63 µM (MTT; 72 h).
`COc1cc2c3c(n(CCCN4CCOCC4)c(=O)c2cc1OC)-c1cc2c(cc1C3=O)OCO2` has an IC50 of 0.288 µg/mL (72 h).
`O=c1ccc2cc3ccoc3cc2o1` has an IC50 of 32.4 µM (WST-1; 48 h).
The IC50 of `C[C@]12C[C@@H](O)[C@H]3[C@@H](CC[C@]4(O)C[C@@H](O)C[C@@H](O)[C@]34CO)[C@@]1(O)CC[C@@H]2c1cn(Cc2ccccc2)nn1` is reported as greater than 100 µM (resazurin; 72 h).
The IC50 of `O=C(Oc1ccc(-n2cccc2)cc1)[c-]1cccc1.[Fe+2].c1cc[cH-]c1` is reported as 1.4 µM (MTT; 72 h).
With `COc1c2c(cc3c1OCO3)[C@]13C=C[C@H](OC)C[C@@H]1[N@](C2)C[C@H]3OC(=O)c1ccc2ccccc2c1` the IC50 was greater than 10 µM (WST-1).
The IC50 of `COc1ccc(/C=C\c2cc(OC)c(OC)c(OC)c2)cc1` is reported as 0.0048 µM (SRB; 48 h).
With `O=c1ccc2ccc3occc3c2o1` the IC50 was 7 µM (WST-1; 48 h).
The IC50 of `O=C(Oc1ccc(Cl)cc1)[c-]1cccc1.[Fe+2].c1cc[cH-]c1` is reported as 33 µM (MTT; 72 h).
`CO[C@]1([C@@H]2CSC(=O)N2C)C[C@H]2C[C@@H](CC[C@H](C)/C=C\C=C\CC/C(C)=C\C(=O)O2)O1` has an IC50 of 13.1 µM (MTT; 72 h).
For `[Cl-].[Cl-].[Co+2]`, the IC50 was greater than 150 µM (MTT; 48 h).
The IC50 of `CO[C@]1([C@@H]2CSC(=O)N2CCCO)C[C@H]2C[C@@H](CC[C@H](C)/C=C\C=C\CC/C(C)=C\C(=O)O2)O1` is reported as 19.2 µM (MTT; 72 h).
For `c1ccc2c(c1)CCc1c-2[nH]c2ccccc12`, the IC50 was greater than 75 µM (MTT; 72 h).
`C/C1=C/C(=O)O[C@@H]2C[C@@H](CC[C@H](C)/C=C\C=C\CC1)O[C@@](O)([C@@H]1CSC(=O)N1CO)C2` has an IC50 of 0.12 µM (MTT; 72 h).
The IC50 of `N[C@@H](Cc1ccc(N(CCCl)CCCl)cc1)C(=O)O` is reported as greater than 50 µM (CCK-8; 48 h).
The IC50 of `CO[C@]1([C@@H]2CSC(=O)N2C(=O)c2ccccc2)C[C@H]2C[C@@H](CC[C@H](C)/C=C\C=C\CC/C(C)=C\C(=O)O2)O1` is reported as 0.55 µM (MTT; 72 h).
For `O=C1[O][Pt]2([NH][C@@H]3CCCC[C@H]3[NH]2)[O]C1=O`, the IC50 was 2.6 µM (MTT; 96 h).
